According to the M2OR odorant receptor database:

What was measured:
Settings in all cases: stereoisomer not certain
[1] = target: T1, UniProt L7MU75
T1 sequence (whole entry): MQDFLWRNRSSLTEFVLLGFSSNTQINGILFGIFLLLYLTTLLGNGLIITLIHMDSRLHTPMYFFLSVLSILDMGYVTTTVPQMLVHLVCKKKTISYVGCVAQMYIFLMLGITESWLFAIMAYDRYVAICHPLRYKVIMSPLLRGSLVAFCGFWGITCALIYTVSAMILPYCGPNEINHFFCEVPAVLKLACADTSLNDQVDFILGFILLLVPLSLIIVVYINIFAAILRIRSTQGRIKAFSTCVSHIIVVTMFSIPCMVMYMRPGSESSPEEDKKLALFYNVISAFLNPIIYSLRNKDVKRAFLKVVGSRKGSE
How it was run: (§1)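 Each receptor–molecule pair is labelled responsive or non-responsive (inactive) according to whether the original authors judged the measured signal statistically different from baseline. The data were taken from the main text and supplementary material of published papers and checked for typos and inconsistencies. Assay methods differed by source, with transient luciferase assays in mammalian cell lines being common.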

[2] = target: T2, UniProt L7N210
T2 sequence (whole entry): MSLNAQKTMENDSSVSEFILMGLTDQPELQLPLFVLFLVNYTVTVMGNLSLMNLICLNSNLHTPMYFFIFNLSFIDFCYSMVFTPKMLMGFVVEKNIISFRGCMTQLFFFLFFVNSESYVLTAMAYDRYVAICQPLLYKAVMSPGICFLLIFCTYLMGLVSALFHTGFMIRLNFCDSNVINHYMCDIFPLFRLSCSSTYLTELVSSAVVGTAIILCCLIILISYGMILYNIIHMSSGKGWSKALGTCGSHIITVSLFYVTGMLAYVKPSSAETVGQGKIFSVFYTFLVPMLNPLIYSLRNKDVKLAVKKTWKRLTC
How it was run: as §1

[3] = target: T3, UniProt Q3KPB0
T3 sequence (whole entry): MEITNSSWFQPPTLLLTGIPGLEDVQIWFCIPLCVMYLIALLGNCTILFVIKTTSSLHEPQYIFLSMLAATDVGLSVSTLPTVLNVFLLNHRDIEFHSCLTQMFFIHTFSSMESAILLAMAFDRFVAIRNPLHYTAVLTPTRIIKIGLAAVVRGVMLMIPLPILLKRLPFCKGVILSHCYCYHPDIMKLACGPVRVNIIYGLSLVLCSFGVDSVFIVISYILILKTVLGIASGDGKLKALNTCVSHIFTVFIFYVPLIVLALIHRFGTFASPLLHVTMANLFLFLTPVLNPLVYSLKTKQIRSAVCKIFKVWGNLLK
How it was run: as §1

[4] = target: T4, UniProt Q3U0P3
T4 sequence (whole entry): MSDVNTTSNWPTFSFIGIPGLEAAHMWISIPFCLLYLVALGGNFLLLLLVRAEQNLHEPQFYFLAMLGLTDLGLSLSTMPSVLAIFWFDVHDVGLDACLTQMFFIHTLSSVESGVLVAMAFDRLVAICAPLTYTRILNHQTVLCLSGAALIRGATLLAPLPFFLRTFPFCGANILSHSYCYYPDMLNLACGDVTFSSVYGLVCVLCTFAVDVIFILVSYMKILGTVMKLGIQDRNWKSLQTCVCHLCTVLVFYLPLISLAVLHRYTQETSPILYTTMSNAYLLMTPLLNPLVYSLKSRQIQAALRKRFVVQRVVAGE
How it was run: as §1

[5] = target: T5, UniProt Q7TQU8
T5 sequence (whole entry): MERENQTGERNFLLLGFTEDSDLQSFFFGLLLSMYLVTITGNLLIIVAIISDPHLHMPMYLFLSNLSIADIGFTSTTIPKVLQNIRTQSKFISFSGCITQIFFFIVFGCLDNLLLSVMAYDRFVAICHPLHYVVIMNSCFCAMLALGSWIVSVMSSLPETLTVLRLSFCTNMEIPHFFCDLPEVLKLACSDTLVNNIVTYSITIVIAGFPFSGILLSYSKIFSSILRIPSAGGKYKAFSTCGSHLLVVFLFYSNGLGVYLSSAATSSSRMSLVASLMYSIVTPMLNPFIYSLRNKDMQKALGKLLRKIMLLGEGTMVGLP
How it was run: as §1

[6] = target: T6, UniProt Q7TQV4
T6 sequence (whole entry): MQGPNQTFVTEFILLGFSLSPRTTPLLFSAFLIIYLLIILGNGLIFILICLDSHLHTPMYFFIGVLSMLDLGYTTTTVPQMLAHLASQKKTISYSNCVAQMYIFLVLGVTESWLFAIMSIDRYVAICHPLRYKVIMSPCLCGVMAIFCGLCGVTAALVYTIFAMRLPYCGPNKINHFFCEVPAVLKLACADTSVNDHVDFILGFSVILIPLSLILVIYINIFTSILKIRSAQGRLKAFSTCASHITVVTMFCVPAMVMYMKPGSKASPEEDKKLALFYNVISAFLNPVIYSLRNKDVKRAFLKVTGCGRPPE
How it was run: as §1
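Further: active if original authors judged signal statistically different from baseline.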

SMILES	odorant receptor agonist call [1]	odorant receptor agonist call [2]	odorant receptor agonist call [3]	odorant receptor agonist call [4]	odorant receptor agonist call [5]	odorant receptor agonist call [6]
CC(=O)OCc1ccc2c(c1)OCO2	inactive	active	inactive	inactive	inactive	
COc1nccnc1C	active	inactive	inactive	inactive	inactive	
C=CC(C)=CCC=C(C)CCC=C(C)C	inactive	inactive	inactive	inactive	inactive	
CC(=O)C1(C)CC2=C(CCCC2(C)C)CC1C (stereo unspecified)	inactive	inactive	inactive	inactive	inactive	
COC(OC)c1ccccc1	inactive	inactive	inactive	inactive	inactive	
CCSSCC	inactive	inactive	inactive	inactive	inactive	
CC1CCC(C(C)C)C(=O)C1 (stereo unspecified)	inactive	inactive	inactive	inactive	inactive	
Cc1ccc(OC(=O)C(C)C)cc1	inactive	inactive	inactive	inactive	inactive	
CC(C)=C1CCC(C)CC1=O (stereo unspecified)	inactive	inactive	inactive	inactive	inactive	
Cc1ccccc1OC(=O)C(C)C	inactive	inactive	inactive	inactive	inactive	
CCCCCCCCCCCO	inactive	inactive	inactive	inactive	inactive	
C=C(C)C1CCC(C)C(O)C1 (stereo unspecified)	inactive	inactive	inactive	inactive	inactive	
Cc1ccc(C(C)C)cc1	inactive	inactive	inactive	inactive	inactive	
CCCCCCCCCCOC(C)=O	inactive	inactive	inactive	inactive	inactive	
CCCCCCC=CC=O	inactive	inactive	inactive	inactive	inactive	
CCCCC=O	inactive	inactive	inactive	inactive	inactive	
Cc1c(C)c(C)c(C=O)c(C)c1C	inactive	active	inactive	inactive	inactive	
OCCCCCCCCCO	inactive	inactive	inactive	inactive	inactive	
C=C1C2CCC(C2)C1(C)C (stereo unspecified)	inactive	inactive	inactive	inactive	inactive	
CCCCCOC(=O)CC	inactive	inactive	inactive	inactive	inactive	
CC=C(C)C=O	inactive	inactive	inactive	inactive	inactive	
O=C(O)CCCCCCCCC(=O)O	inactive	inactive	inactive	inactive	inactive	

SMILES	odorant receptor agonist call [1]	odorant receptor agonist call [2]	odorant receptor agonist call [3]	odorant receptor agonist call [4]	odorant receptor agonist call [5]	odorant receptor agonist call [6]
CCCCCCC(C)O (stereo unspecified)	inactive	active	inactive	inactive	inactive	
CCCCCC=CCCC=O	inactive	inactive	inactive	inactive	inactive	
CCCCCCCCCCO	inactive	inactive	inactive	inactive	inactive	inactive
CCCC=O	inactive	inactive	inactive	inactive	inactive	
CCCCC(C)=O	inactive	inactive	inactive	inactive	inactive	inactive
CC(=O)OCc1ccccc1	inactive	inactive	inactive	inactive	inactive	inactive
c1ccccc1	inactive	inactive	inactive	inactive	inactive	inactive
CCCCCC1=C(C)CCC1=O	inactive	inactive	inactive	inactive	inactive	inactive
CCc1ccccc1O	inactive	inactive	inactive	inactive	inactive	
CCCCC(=O)CC	inactive	inactive	inactive	inactive	inactive	inactive
CCC(=O)C(=O)CC	inactive	inactive	inactive	inactive	inactive	inactive
CCCCCC(=O)CC	inactive	inactive	inactive	inactive	inactive	inactive
COc1cc(C(=O)O)ccc1O	inactive	inactive	inactive	inactive	inactive	inactive
CCCCCCCCCS	inactive	inactive	inactive	inactive	inactive	inactive
CCCCCC=O	inactive	inactive	inactive	inactive	inactive	inactive
CC(C)=CCCC(C)=CCO	inactive	inactive	inactive	inactive	inactive	inactive
CCCCCCCCS	inactive	inactive	inactive	inactive	inactive	inactive
CCCCCCCCCC(=O)[O-].[H+]	inactive	inactive	inactive	inactive	inactive	inactive
CCCCCCC(C)=O	inactive	inactive	inactive	inactive	inactive	inactive
CC(C)CS	inactive	inactive	inactive	inactive	inactive	
CCCCCCCO	inactive	inactive	inactive	inactive	inactive	inactive
